Measured values of several laboratories.
Protocols differ between the studies behind these lines.
Target: Receptor-interacting serine/threonine-protein kinase 1 (RIPK1, Homo sapiens, UniProt Q13546)
Tested at: 1 µM
One construct used (Q13546 1-671): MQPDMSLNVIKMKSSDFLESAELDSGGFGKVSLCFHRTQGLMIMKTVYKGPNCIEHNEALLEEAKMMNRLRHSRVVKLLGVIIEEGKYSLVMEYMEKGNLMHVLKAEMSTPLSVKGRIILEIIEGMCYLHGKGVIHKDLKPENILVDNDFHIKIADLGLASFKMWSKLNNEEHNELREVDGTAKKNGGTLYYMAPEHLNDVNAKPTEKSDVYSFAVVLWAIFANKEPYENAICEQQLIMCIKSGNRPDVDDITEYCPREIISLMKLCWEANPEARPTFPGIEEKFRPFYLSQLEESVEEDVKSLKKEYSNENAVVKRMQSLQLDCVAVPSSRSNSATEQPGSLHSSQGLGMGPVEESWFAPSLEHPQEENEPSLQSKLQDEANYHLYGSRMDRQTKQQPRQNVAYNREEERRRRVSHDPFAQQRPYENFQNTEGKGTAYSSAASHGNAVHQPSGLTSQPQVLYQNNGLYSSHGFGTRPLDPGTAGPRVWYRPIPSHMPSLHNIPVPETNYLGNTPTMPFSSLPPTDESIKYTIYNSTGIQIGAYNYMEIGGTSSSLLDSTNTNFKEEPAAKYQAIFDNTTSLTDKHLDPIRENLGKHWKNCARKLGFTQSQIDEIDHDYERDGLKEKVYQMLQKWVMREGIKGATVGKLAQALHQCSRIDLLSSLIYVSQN

Compound | observed | technique | remaining binding [%]
c1cnn2ncc(-c3ccnc(N4CCC45COC5)n3)c2c1 | binding | – | 83
COc1cnc(Nc2cccc(S(N)(=O)=O)c2)nc1N1CCN(c2ccccc2)C(=O)C1 | binding | competition with immobilised ligand | 100
Cc1cnc(Nc2ccc(C(=O)N3CCC(N4CCCC4)CC3)cc2)nc1-c1cc2ccccc2s1 | binding | competition with immobilised ligand | 1
O=C(Nc1c[nH]nc1C(=O)NC1CCNCC1)c1cc(F)cc(F)c1 | binding | competition with immobilised ligand | 100
O=C1CCc2cc(Nc3cc(OC4CCOCC4)c([N+](=O)[O-])cc3Cl)ccc2N1 | cell-free assay | competition with immobilised ligand | 100
O=C(c1ccc(Nc2ncc(Cl)c(-c3cc4ccccc4s3)n2)cc1)N1CCC(N2CCCC2)CC1 | binding | competition with immobilised ligand | 2.5
CCCOc1ccc([C@@H]2[C@@H](C(=O)O)[C@H](c3ccc4c(c3)OCO4)CN2CC(=O)Nc2c(CC)cccc2CC)cc1 | cell-free assay | competition with immobilised ligand | 55
O=C(NCCCN1CCOCC1)c1ccc(Nc2nccc(-c3cc4ccccc4s3)n2)cc1 | binding | competition with immobilised ligand | 65
C[C@@H]1CCN(c2nccc(-c3cnn4ncccc34)n2)C1 | binding | – | 100
CCC(=O)N[C@H]1CC[C@@H](C(=O)N(C)c2ccc(-c3nc4ccccc4o3)cc2)C1 | cell-free assay | competition with immobilised ligand | 100
COc1ccnn2ncc(-c3ccnc(N(C)C)n3)c12 | binding | – | 96
C=CC(=O)N1CCC(C(=O)NCC(=O)N2CCN(c3nc(-c4cnc(N)nc4C(F)F)nc(N4CCOCC4)n3)CC2)CC1 | binding | competition with immobilised ligand | 100
O=C(N1CCS(=O)(=O)CC1)N1C[C@H](c2ccc(OC(F)(F)F)cc2)C[C@H](c2nc(C3CC3)no2)C1 | cell-free assay | competition with immobilised ligand | 100
CC1CCCN1c1nccc(-c2cnn3ncccc23)n1 (stereo not drawn) | binding | – | 100
CCCCN(CCCC)C(=O)CN1C[C@@H](c2cc(OC)c3c(c2)OCO3)[C@H](C(=O)O)[C@H]1CC(C)(C)CCC | cell-free assay | competition with immobilised ligand | 100
CNC(=O)[C@@H]1CC[C@@H](n2c(-c3ccc4cnccc4c3)nc3ccc(C(=O)NCc4cccc(C(N)=O)c4)cc32)C1 | binding | competition with immobilised ligand | 100
CNCc1ccccc1-c1csc([C@@H](C)Nc2nc(C)nc3cc(OC)c(OC)cc23)c1 | cell-free assay | competition with immobilised ligand | 97
CN(CCCC(F)(F)F)c1nccc(-c2cnn3ncccc23)n1 | binding | – | 97
